The record followed here is PubChem BioAssay.

Assay [1] in a line: inhibitors of TNFa-induced NFkB p65 translocation, primary screen, imaging, HUVEC, MLSMR starter and 10KST1 sets (AID 438;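 active = inhibition above 20% together with a positive visual image hit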;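 note: compound added about 3h40 before a 20 min TNFalpha stimulation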;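 for inhibition: signal is the nuclear over cytoplasmic p65 intensity ratio per well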). The note with it: HUVEC TNFa-induced p65 nuclear translocation; cell count: measured here: nuclei count (cytotoxicity indicator), at 2.08 µM; inhibition: at 2 µM, stronger effect = higher value, 0% TNFa-plus-vehicle, 100% no-TNFa wells.
Assay [2] is described as follows: inhibitors of mutant huntingtin aggregation, primary screen, imaging, exon1htt(103Q)mCFP cells, high-content imaging (AID 483;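 active = visual image review flags a hit and inhibition of aggregation exceeds 20%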;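 note: compound exposure lasted 3 days before fixation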;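 for nuclei count: percent of the per-plate median nuclei count of sample wells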). Conditions: exon1htt(103Q)mCFP cell line, aggregate imaging, at 2 µM; inhibition of aggregation: stronger effect = higher value; nuclei count: measured here: cell count, toxicity.
A short description of assay [3]: inhibitors of E-selectin induction by TNFa, primary screen, imaging, HUVEC, immunofluorescence, MLSMR starter and 10KST1 sets (AID 487;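 active = visually confirmed hit in the image check and inhibition above 20%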;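 for inhibition: signal is fraction of cell area covered by stained E-selectin grains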;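 for nuclei count: 100% = median nuclei count of all wells on the same plate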). Conditions: HUVEC TNFalpha-induced E-selectin immunofluorescence imaging, at 2 µM; inhibition: stronger effect = higher value; nuclei count: measured here: cell number, toxicity.
Assay [4] concerns the target Voltage-gated potassium channel subunit beta-2 (Rattus norvegicus) (UniProt P62483). Nature of the assay: KvBeta enzyme negative modulators, primary screen, biochemical, NADPH fluorescence (AID 622;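 active = fluorescence slope higher than the sample average by over 3 SD, cut at about -0.22 in these data, passing the limit was not always enough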;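 note: slope of raw intensity against log time taken from 70 to 1610 s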). The note with it: recombinant KvBeta, 4-cyanobenzaldehyde reduction, at 10 µM, stronger effect = higher value.
Assay [5] has the same target. The assay can be described thus: KvBeta positive modulators, primary screen, biochemical, NADPH fluorescence (AID 623).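 Note: fluorescence intensity change per second fitted from 20 to 320 s.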 Conditions: Recombinant KvBeta, NADPH fluorescence decrease slope, 10 min; at 10 µM; stronger effect = lower value.
Assay [6] addresses Muscarinic acetylcholine receptor M4 (Homo sapiens) (UniProt P08173). Nature of the assay: compounds altering M4/GIRK thallium flux, either direction, primary screen, M4 allosteric agonist project, cell-based, HEK293 M4/GIRK, BTC-AM (AID 625;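 active = fluorescence slope after compound addition differing from the mean of all tested samples at 99.7% confidence, mostly higher but some lower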;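 note: thallium influx through GIRK channels coupled to M4 in HEK293 cells with BTC-AM dye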). The note with it: at 10 µM, actives lie on both sides. The essentials: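 assay system = HEK293 cells with M4 receptor and GIRK channels | medium = pH 7.3 thallium assay buffer | doses = 10 µM final, single point | timing = cells overnight at 37 °C, BTC-AM loading 1 h, reads 2 min total | signal = BTC-AM fluorescence, 1 Hz kinetic reads | read-out = post-addition slope, 15–24 s, of baseline-normalized fluorescence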

The nature of assay [7]: inhibitors of Sendai virus-induced IRF3 signaling, primary screen, TLR/RLR signaling modifier project, cell-based, Sendai virus stimulus, luciferase, 10K MLSCN set (AID 602276;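 active = inhibition at or above 50% at 10 µM; inactive = inhibition below 50%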;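 note: firefly luciferase from ISG56 promoter only with Renilla not read in this screen; 0% = Sendai virus plus DMSO and 100% = medium plus DMSO without virus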). Conditions: HEK293 RL24 IRF3 luciferase reporter, at 10 µM, stronger effect = higher value. A general note: Reporter assays use an easily measured gene product as a stand-in for the process of interest.
Assay [8] in a line: inhibitors of poly I:C-induced TLR3 signaling, primary screen, cell-based, poly I:C stimulus, luciferase, 10K MLSCN set (AID 602277;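 active = inhibition of the reporter signal at or above 50%; inactive = inhibition below 50%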). The note with it: HEK293-TLR3 RL24 IRF3 luciferase reporter, at 10 µM, stronger effect = higher value.

Activity calls are given as the source filed them.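 Rule for the calls, unless noted: active = NADPH fluorescence slope more negative than the mean of all samples by about 3 SD, 99.7% confidence; inactive = the rest.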

For orientation: inhibition means the relative decrease from the control value, in per cent.

Sequence of Voltage-gated potassium channel subunit beta-2 (Rattus norvegicus) (P62483 whole entry, looked up): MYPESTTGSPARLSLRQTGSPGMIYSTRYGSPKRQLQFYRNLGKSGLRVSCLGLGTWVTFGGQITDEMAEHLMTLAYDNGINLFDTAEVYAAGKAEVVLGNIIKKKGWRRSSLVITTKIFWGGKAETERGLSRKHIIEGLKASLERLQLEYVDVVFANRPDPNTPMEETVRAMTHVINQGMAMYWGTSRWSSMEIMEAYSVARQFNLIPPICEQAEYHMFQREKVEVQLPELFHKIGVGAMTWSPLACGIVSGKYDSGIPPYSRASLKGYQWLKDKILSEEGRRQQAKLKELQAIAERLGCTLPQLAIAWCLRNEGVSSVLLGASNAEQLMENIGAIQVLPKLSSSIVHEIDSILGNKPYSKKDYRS
Sequence of Muscarinic acetylcholine receptor M4 (Homo sapiens) (P08173 whole entry, looked up): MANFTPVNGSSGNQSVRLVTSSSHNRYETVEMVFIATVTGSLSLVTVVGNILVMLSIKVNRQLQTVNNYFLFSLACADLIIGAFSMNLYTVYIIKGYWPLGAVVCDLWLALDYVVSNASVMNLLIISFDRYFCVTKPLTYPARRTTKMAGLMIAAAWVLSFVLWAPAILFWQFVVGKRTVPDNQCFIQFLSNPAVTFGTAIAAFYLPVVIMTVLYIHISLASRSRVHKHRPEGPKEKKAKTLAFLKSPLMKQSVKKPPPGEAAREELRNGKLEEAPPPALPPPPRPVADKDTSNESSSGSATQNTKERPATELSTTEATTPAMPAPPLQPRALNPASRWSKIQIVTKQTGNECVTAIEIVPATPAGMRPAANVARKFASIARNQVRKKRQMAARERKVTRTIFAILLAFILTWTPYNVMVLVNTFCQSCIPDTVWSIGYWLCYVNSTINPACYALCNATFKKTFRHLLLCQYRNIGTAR

Regarding `Cc1cc(C)c2c(n1)nn1c(N3CCN(c4ccccc4C)CC3)cc(C)nc21`, the cell count in assay [1] was 420. Also, the inhibition in assay [1] is -11.8% (inactive); in assay [3] it was -52.8% (inactive); in assay [7] it was -4.5% (inactive); in assay [8], -6.94% (inactive). In addition, in assay [2], the inhibition of aggregation is -116% (inactive). For the same molecule, the nuclei count in assay [2] came out at 81%; in assay [3], 110%. The fluorescence slope in assay [4] is -0.447 (inactive); in assay [6] it was 0.00576 (inactive). Moreover, the NADPH fluorescence slope in assay [5] is 1.5e-05 (inactive).
Regarding `Cc1ccc(Cn2ccc(NC(=O)c3noc4c3CCCC4)n2)cc1`, the cell count in assay [1] is 246. For the same molecule, the inhibition in assay [1] was -0.8% (inactive); in assay [3] it was 44.7% (inactive); in assay [7] it was 10% (inactive); in assay [8], -98.2% (inactive). For the same molecule, the inhibition of aggregation in assay [2] was -6.8% (inactive). Besides, the nuclei count in assay [2] turned out to be 97.7%; in assay [3] it was 117%. In addition, the fluorescence slope was -0.539 (inactive) in assay [4] and 0.00747 (inactive) in assay [6]. Also, the NADPH fluorescence slope in assay [5] was -3.2e-05 (inactive).
In the case of `Cc1onc(-c2ccccc2)c1C(=O)N1CCCSC1=Nc1ccccc1`, in assay [1], the cell count amounted to 665. Besides, the inhibition in assay [1] is 6.5% (inactive); in assay [3], 29.1% (inactive); in assay [7] it was 10.2% (inactive); in assay [8], 31.9% (inactive). The inhibition of aggregation in assay [2] is 12.6% (inactive). Further, the nuclei count worked out at 110% in assay [2] and 79.6% in assay [3]. Moreover, the fluorescence slope in assay [4] is -0.567 (inactive); in assay [6] it was 0.00639 (inactive). The NADPH fluorescence slope in assay [5] is -5.7e-05 (inactive).
Regarding `CCOC(=O)c1cccc(NC(=O)CCn2nnc3ccccc32)c1`, the cell count in assay [1] came to 341. Further, the inhibition in assay [1] is 1.2% (inactive); in assay [3], -4.7% (inactive); in assay [7], 18.4% (inactive); in assay [8], 8.84% (inactive). The inhibition of aggregation in assay [2] was 4.8% (inactive). For the same molecule, the nuclei count turned out to be 112% in assay [2] and 118% in assay [3]. Moreover, the figures for the fluorescence slope in assay [4] and in assay [6] were -0.457 (inactive) and 0.00454 (inactive), respectively. Further, the NADPH fluorescence slope in assay [5] was -2.8e-05 (inactive).
For `Cc1cccc(C)c1NC(=O)N1CCN(C2CCCCC2)CC1`, the cell count in assay [1] was 364. The inhibition is 1.2% (inactive) in assay [1], -8.3% (inactive) in assay [3], -1.81% (inactive) in assay [7] and 18.1% (inactive) in assay [8]. In assay [2], the inhibition of aggregation is -2% (inactive). Also, the nuclei count in assay [2] and in assay [3] was 106% each time. In addition, the fluorescence slope in assay [4] was -0.578 (inactive); in assay [6] it was 0.00564 (inactive). Further, in assay [5], the NADPH fluorescence slope is -3.9e-05 (inactive).
For `CC(C)[C@H](NC(=O)[C@@H]1CSCN1C(=O)OC(C)(C)C)C(=O)NCC1CCC(C(=O)O)CC1` (some centres undefined), the cell count in assay [1] stood at 341. Moreover, the inhibition in assay [1] is 8.6% (inactive); in assay [3] it was 17.3% (inactive); in assay [7], 25.1% (inactive); in assay [8] it was 22.7% (inactive). Also, the inhibition of aggregation in assay [2] was 11.9% (inactive). Further, the nuclei count in assay [2] worked out at 92.5%; in assay [3] it was 84.4%. The fluorescence slope was -0.579 (inactive) in assay [4] and 0.00513 (inactive) in assay [6]. Besides, the NADPH fluorescence slope in assay [5] is 1.8e-05 (inactive).
For `O=C1CC(c2ccc(S(=O)(=O)N3CCN(c4ccccc4)CC3)cc2)CN1` (centres undefined), the cell count in assay [1] is 426. For the same molecule, the inhibition is 0.3% (inactive) in assay [1], 75.6% (active) in assay [3], 5.45% (inactive) in assay [7] and 14.5% (inactive) in assay [8]. Besides, the inhibition of aggregation in assay [2] is 7.2% (inactive). Further, the values for the nuclei count in assay [2] and in assay [3] were 102% and 44.2%, respectively. The fluorescence slope in assay [4] was -0.289 (inactive); in assay [6], 0.00584 (inactive). The NADPH fluorescence slope in assay [5] is -4.6e-05 (inactive).
In the case of `CCSC1=NCN(CCCC(=O)O)CN1`, the cell count in assay [1] is 645. For the same molecule, the inhibition in assay [1] is 10.1% (inactive); in assay [3], -81.7% (inactive); in assay [7], 12.3% (inactive); in assay [8] it was 10.3% (inactive). In addition, the inhibition of aggregation in assay [2] is 5.8% (inactive). Further, the nuclei count in assay [2] was determined as 106%; in assay [3] it was 125%. Also, the figures for the fluorescence slope in assay [4] and in assay [6] were -0.558 (inactive) and 0.00489 (inactive), respectively. The NADPH fluorescence slope in assay [5] is -4e-05 (inactive).
Consider `Cc1c(NC(=O)c2cnn3c2NC(c2ccco2)CC3C(F)(F)F)c(=O)n(-c2ccccc2)n1C` (centres undefined), for which, in assay [1], the cell count came out at 436. Further, the inhibition in assay [1] was -1% (inactive); in assay [3], -27.3% (inactive); in assay [7] it was 15.2% (inactive); in assay [8] it was 18.8% (inactive). For the same molecule, the inhibition of aggregation in assay [2] was 2.9% (inactive). Moreover, the results for the nuclei count in assay [2] and in assay [3] were 101% and 115%, respectively. Further, the figures for the fluorescence slope in assay [4] and in assay [6] were -0.557 (inactive) and 0.00692 (inactive), respectively. Further, the NADPH fluorescence slope in assay [5] was -2.6e-05 (inactive).
Consider `Cc1nc(-c2ccc(NC(=O)c3cccs3)cc2)cs1`, for which, in assay [1], the cell count amounted to 369. Besides, the inhibition in assay [1] was -3.7% (inactive); in assay [3] it was -0.4% (inactive); in assay [7], -23.5% (inactive); in assay [8], -96.4% (inactive). Further, in assay [2], the inhibition of aggregation is 20.1% (inactive). Further, the nuclei count in assay [2] came out at 105%; in assay [3], 109%. Further, the results for the fluorescence slope in assay [4] and in assay [6] were -0.427 (inactive) and 0.005 (inactive), respectively. In assay [5], the NADPH fluorescence slope was -4.1e-05 (inactive).
For `CCCCSc1nc2c(cnn2-c2ccc(Cl)cc2)c(=O)[nH]1`, in assay [1], the cell count came to 233. The inhibition in assay [1] was -0.3% (inactive); in assay [3] it was -23.4% (inactive); in assay [7] it was 16.7% (inactive); in assay [8], 16.6% (inactive). The inhibition of aggregation in assay [2] was 6.5% (inactive). For the same molecule, the figures for the nuclei count in assay [2] and in assay [3] were 103% and 111%, respectively. Moreover, the fluorescence slope in assay [4] is -0.426 (inactive); in assay [6] it was 0.00579 (inactive). For the same molecule, in assay [5], the NADPH fluorescence slope is -9.3e-05 (inactive).
Take `CCOC(=O)C1=C(CC)Nc2ccccc2N=C1NC(=O)Cn1cnc2ccccc2c1=O`: in assay [1], the cell count was 529. Moreover, the inhibition in assay [1] is 6.3% (inactive); in assay [3], -28.7% (inactive); in assay [7] it was 10.4% (inactive); in assay [8], 20% (inactive). Moreover, the inhibition of aggregation in assay [2] was 6.9% (inactive). The nuclei count turned out to be 117% in assay [2] and 123% in assay [3]. In addition, the fluorescence slope was -0.534 (inactive) in assay [4] and 0.00608 (inactive) in assay [6]. Further, the NADPH fluorescence slope in assay [5] was -4.1e-05 (inactive).
As to `COc1cc(OC)cc(-n2nnnc2SCC(=O)N2CCCC2)c1`, the cell count in assay [1] is 740. The inhibition in assay [1] is -7.3% (inactive); in assay [3], 12% (inactive); in assay [7] it was 15.1% (inactive); in assay [8] it was 23.1% (inactive). Further, the inhibition of aggregation in assay [2] is 18.3% (inactive). The nuclei count in assay [2] worked out at 94.2%; in assay [3], 103%. For the same molecule, the fluorescence slope was -0.622 (inactive) in assay [4] and 0.0053 (inactive) in assay [6]. Also, the NADPH fluorescence slope in assay [5] is 1.7e-05 (inactive).
As to `CCOCCCNC(=O)c1c[nH]c2ccc(S(=O)(=O)Nc3cccc(OC)c3)cc2c1=O`, in assay [1], the cell count amounted to 337. Further, the inhibition in assay [1] was -3.1% (inactive); in assay [3], -85.4% (inactive); in assay [7], 0.375% (inactive); in assay [8], 0.559% (inactive). For the same molecule, the inhibition of aggregation in assay [2] is -12.3% (inactive). Also, the nuclei count came out at 99.2% in assay [2] and 105% in assay [3]. The fluorescence slope was -0.599 (inactive) in assay [4] and 0.00605 (inactive) in assay [6]. Further, the NADPH fluorescence slope in assay [5] was -3.6e-05 (inactive).
